Measured values from the M2OR odorant receptor database.

Legend:
Details in all cases: stereoisomer not certain
[1] = molecular target: T1, OR10J5 (Homo sapiens) (UniProt Q8NHC4)
T1 sequence (whole entry): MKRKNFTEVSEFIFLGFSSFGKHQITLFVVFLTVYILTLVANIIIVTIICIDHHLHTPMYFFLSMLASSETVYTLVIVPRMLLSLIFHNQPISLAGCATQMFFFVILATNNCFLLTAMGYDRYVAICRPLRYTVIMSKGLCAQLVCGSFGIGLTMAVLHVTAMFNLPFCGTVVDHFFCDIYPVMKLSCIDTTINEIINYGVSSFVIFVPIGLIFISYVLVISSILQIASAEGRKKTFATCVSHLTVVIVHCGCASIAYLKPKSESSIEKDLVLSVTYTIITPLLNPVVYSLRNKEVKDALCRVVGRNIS
Summary of the method: (§1)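 Whether a receptor–molecule pair is responsive (active) rests on the original authors' judgment that its measured signal was statistically different from baseline. Pairs without that judgment are non-responsive (inactive). Sources used varied assay methods, commonly transient luciferase assays in mammalian cell lines.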

[2] = molecular target: T2, OR10G2 (Homo sapiens) (UniProt Q8NGC3)
T2 sequence (whole entry): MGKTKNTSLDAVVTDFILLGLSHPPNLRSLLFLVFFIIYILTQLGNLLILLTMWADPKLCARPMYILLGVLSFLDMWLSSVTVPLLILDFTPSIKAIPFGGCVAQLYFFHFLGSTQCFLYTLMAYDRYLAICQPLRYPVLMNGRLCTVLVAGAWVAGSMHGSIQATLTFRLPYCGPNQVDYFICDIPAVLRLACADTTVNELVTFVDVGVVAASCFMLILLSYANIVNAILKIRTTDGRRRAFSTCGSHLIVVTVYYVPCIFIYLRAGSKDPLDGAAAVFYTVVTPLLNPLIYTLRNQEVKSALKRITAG
Summary of the method: as §1

[3] = molecular target: T3, OR10G3 (Homo sapiens) (UniProt Q8NGC4)
T3 sequence (whole entry): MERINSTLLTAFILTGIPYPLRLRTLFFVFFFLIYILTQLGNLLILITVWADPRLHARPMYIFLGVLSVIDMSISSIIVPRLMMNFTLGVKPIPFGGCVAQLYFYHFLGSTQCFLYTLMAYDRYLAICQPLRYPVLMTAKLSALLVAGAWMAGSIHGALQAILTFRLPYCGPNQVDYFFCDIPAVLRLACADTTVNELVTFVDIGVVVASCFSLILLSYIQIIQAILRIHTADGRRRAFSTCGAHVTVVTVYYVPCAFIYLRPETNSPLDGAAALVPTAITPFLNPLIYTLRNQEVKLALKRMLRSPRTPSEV
Summary of the method: as §1

[4] = molecular target: T4, OR10G4 (Homo sapiens) (UniProt Q8NGN3)
T4 sequence (whole entry): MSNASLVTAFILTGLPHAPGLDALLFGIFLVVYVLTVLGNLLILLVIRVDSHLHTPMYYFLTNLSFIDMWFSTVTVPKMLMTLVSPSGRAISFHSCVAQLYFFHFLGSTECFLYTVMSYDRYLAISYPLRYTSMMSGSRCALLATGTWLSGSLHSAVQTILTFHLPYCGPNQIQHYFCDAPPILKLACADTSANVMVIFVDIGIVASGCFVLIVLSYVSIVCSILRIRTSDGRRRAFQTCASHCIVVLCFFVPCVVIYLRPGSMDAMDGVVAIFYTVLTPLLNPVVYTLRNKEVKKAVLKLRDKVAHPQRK
Summary of the method: as §1

[5] = molecular target: T5, OR10G6 (Homo sapiens) (UniProt Q8NH81)
T5 sequence (whole entry): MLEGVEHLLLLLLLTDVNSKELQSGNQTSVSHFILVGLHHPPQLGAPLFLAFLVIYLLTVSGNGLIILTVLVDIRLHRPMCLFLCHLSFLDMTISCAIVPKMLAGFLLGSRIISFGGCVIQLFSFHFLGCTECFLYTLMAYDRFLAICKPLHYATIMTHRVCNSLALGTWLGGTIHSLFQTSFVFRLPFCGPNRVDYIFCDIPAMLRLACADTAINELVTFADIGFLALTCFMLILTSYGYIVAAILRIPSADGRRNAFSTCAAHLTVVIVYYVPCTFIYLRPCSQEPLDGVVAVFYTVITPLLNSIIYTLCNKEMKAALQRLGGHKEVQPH
Summary of the method: as §1

[6] = molecular target: T6, OR10G7 (Homo sapiens) (UniProt Q8NGN6)
T6 sequence (whole entry): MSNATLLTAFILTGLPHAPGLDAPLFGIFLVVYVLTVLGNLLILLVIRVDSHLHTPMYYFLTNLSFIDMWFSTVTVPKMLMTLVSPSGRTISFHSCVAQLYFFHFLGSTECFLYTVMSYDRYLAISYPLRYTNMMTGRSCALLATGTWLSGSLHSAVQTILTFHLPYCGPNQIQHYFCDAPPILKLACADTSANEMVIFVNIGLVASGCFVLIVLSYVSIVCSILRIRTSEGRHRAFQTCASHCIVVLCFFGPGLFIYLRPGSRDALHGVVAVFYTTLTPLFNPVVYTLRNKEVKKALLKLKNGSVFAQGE
Summary of the method: as §1

[7] = molecular target: T7, OR10G8 (Homo sapiens) (UniProt Q8NGN5)
T7 sequence (whole entry): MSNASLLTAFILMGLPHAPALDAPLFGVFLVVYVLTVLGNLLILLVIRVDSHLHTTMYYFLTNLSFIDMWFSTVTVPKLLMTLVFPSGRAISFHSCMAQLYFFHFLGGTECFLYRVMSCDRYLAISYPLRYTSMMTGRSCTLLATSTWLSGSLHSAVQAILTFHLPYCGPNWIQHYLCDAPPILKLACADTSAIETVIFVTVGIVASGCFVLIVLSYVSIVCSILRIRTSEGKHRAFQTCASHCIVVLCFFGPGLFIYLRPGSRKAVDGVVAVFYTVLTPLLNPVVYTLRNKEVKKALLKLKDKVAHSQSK
Summary of the method: as §1

[8] = molecular target: T8, OR10G9 (Homo sapiens) (UniProt Q8NGN4)
T8 sequence (whole entry): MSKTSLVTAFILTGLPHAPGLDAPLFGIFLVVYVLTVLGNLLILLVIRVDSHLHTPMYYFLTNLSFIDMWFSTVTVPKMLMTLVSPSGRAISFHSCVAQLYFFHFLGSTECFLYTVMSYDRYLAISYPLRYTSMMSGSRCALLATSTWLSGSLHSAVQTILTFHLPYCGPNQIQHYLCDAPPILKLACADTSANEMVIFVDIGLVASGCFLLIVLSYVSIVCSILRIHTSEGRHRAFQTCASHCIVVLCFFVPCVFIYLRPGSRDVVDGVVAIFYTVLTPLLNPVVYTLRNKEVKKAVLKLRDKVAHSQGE
Summary of the method: as §1

[9] = molecular target: T9, OR10H1 (Homo sapiens) (UniProt Q9Y4A9)
T9 sequence (whole entry): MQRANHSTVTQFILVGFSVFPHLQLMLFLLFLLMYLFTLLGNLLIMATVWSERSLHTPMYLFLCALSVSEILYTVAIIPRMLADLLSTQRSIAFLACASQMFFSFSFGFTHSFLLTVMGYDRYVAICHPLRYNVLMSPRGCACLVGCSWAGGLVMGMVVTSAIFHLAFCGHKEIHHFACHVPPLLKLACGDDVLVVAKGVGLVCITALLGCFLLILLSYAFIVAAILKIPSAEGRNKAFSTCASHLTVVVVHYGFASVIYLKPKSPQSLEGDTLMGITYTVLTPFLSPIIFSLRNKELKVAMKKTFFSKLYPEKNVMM
Summary of the method: as §1

[10] = molecular target: T10, OR10H2 (Homo sapiens) (UniProt O60403)
T10 sequence (whole entry): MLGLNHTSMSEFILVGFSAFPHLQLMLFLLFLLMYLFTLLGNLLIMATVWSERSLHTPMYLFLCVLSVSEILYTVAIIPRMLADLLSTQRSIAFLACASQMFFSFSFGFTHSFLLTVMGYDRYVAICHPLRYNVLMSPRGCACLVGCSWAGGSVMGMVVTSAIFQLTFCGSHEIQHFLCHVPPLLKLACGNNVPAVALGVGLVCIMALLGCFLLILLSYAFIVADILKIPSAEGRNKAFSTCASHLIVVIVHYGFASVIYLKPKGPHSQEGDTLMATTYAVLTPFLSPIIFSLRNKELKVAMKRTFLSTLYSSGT
Summary of the method: as §1

[11] = molecular target: T11, OR10H3 (Homo sapiens) (UniProt O60404)
T11 sequence (whole entry): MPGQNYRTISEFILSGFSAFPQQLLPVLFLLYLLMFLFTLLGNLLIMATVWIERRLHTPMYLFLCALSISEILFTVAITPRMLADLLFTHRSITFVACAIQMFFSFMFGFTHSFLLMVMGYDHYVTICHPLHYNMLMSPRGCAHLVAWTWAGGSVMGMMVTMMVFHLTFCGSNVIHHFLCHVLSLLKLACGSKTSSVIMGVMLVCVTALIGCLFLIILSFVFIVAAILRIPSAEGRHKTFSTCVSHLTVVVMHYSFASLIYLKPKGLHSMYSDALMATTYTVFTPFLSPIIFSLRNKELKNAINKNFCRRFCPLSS
Summary of the method: as §1

[12] = molecular target: T12, OR10H4 (Homo sapiens) (UniProt Q8NGA5)
T12 sequence (whole entry): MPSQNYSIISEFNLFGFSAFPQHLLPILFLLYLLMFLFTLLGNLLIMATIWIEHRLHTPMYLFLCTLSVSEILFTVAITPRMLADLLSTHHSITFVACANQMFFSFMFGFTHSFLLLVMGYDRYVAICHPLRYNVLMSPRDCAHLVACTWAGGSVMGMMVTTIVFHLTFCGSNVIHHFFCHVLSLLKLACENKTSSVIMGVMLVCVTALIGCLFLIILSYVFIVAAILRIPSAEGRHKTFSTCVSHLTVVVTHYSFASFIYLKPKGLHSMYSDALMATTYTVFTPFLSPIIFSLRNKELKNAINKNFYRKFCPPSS
Summary of the method: as §1

[13] = molecular target: T13, OR10H5 (Homo sapiens) (UniProt Q8NGA6)
T13 sequence (whole entry): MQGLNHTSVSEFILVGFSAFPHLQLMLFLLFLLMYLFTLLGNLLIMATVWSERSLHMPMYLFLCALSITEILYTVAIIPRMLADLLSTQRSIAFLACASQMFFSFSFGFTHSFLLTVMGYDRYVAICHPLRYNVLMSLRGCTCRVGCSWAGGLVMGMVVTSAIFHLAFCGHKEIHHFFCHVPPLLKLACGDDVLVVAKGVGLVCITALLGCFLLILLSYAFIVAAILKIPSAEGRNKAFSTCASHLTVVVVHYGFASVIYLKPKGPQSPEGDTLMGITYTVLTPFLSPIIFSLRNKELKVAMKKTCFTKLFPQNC
Summary of the method: as §1

[14] = molecular target: T14, OR10J1 (Homo sapiens) (UniProt P30954)
T14 sequence (whole entry): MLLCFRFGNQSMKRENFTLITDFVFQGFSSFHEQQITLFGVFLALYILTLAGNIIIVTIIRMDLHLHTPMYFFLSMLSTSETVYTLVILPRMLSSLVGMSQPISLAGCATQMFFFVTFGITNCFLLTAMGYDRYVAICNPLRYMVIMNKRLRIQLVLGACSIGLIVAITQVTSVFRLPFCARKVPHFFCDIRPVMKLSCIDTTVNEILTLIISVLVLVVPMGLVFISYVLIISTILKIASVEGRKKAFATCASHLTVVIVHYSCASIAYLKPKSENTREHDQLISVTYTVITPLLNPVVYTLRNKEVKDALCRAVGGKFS
Summary of the method: as §1

[15] = molecular target: T15, OR10J3 (Homo sapiens) (UniProt Q5JRS4)
T15 sequence (whole entry): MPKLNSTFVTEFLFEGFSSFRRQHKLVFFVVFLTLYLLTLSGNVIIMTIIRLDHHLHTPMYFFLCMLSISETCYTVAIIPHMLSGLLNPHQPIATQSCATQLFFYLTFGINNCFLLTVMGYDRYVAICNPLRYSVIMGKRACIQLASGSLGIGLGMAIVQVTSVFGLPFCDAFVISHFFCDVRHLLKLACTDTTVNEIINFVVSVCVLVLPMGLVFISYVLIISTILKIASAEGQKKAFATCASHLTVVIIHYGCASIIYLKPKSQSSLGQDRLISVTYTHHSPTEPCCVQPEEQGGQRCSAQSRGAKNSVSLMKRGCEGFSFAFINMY
Summary of the method: as §1

[16] = molecular target: T16, OR10K1 (Homo sapiens) (UniProt Q8NGX5)
T16 sequence (whole entry): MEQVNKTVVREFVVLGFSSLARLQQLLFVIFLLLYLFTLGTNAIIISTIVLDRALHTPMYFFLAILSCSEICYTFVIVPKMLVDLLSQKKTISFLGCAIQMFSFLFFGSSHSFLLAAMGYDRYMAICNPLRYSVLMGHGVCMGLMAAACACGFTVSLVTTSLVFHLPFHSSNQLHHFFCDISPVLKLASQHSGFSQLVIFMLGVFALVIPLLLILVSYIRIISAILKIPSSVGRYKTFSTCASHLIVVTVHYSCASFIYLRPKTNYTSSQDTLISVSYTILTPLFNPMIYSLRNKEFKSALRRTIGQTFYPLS
Summary of the method: as §1

[17] = molecular target: T17, OR10P1 (Homo sapiens) (UniProt Q8NGE3)
T17 sequence (whole entry): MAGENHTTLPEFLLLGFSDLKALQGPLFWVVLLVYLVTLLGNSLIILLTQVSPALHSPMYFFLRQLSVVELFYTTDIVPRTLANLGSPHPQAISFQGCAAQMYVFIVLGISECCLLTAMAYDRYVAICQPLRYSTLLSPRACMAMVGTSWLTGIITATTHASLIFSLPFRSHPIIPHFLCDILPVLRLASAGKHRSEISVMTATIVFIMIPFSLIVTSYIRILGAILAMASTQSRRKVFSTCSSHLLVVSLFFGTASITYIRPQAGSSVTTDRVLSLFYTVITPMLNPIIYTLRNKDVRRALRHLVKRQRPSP
Summary of the method: as §1

[18] = molecular target: T18, OR10Q1 (Homo sapiens) (UniProt Q8NGQ4)
T18 sequence (whole entry): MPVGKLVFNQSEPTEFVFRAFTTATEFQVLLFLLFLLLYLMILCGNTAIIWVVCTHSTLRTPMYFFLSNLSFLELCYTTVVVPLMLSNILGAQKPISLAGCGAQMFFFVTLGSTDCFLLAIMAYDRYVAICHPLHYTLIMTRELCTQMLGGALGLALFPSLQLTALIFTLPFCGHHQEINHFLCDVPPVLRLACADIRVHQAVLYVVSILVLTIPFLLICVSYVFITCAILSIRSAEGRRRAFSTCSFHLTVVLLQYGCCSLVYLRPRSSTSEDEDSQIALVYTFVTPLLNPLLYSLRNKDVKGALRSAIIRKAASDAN
Summary of the method: as §1

Measured: odorant receptor agonist call;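 note: active if original authors judged signal statistically different from baseline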

CCCCCCCCO
inactive: [1]

CC1=C(O)C(=O)OC1C (stereo not given)
inactive: all assays above

CCCCCCOC(C)=O
inactive: [1]
